# Source: PubChem (several laboratories)
# Mdm2 MdmX PPI: disrupts the human Mdm2-MdmX interaction; O15151+Q00987; SaOS-2 split-luciferase Mdm2/MdmX complementation, luminescence; inhibition, % at 8 µM; actives 3% (n = 330,000);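 active = inhibition of at least 50% at 8 µM in the primary screen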
# Target sequence (O15151 whole entry, looked up): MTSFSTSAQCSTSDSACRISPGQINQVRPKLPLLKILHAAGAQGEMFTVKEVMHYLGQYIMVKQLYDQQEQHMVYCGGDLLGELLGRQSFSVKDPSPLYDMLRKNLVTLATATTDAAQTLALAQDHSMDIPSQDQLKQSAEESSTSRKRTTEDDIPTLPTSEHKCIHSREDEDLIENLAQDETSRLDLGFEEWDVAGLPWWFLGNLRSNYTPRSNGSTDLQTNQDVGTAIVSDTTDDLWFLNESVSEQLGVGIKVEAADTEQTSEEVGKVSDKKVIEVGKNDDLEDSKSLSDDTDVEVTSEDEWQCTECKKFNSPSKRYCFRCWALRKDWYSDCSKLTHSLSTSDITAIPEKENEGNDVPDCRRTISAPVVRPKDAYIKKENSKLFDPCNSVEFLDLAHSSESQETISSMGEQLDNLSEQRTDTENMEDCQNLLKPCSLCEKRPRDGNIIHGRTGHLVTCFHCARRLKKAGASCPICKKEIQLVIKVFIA
# Target sequence (Q00987 whole entry, looked up): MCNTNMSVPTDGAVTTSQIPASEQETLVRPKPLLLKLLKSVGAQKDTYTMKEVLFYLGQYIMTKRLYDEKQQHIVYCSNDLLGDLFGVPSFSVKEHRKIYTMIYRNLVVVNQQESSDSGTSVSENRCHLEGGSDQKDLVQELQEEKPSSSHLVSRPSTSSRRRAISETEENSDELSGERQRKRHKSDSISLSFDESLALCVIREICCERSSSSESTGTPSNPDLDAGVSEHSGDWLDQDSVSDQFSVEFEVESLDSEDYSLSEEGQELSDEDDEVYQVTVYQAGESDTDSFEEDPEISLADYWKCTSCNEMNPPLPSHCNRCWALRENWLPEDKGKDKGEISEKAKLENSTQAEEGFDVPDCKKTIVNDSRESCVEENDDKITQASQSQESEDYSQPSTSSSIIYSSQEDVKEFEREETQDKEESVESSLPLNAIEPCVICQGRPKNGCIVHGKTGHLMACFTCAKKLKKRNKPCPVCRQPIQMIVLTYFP
# T cruzi inh: blocks replication of Trypanosoma cruzi; T. cruzi beta-gal in NIH3T3, luminescence, 90 h; inhibition, % (test concentration not listed); actives 1.4% (n = 300,000); AID 1885;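 active = mean inhibition across valid replicates above about 55%, limit read from the data; inconclusive = mean below that limit but half or more replicates reach it; inactive = mean below it, under half of replicates reach it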;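 also: signal also drops with host cell toxicity which is not excluded here; 0% = plate median of DMSO wells and 100% = zero luminescence signal; higher percent means less beta-gal luminescence so fewer parasites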
#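 Test system: β-gal T. cruzi (Tulahuen C4) inside NIH/3T3 cells / Quantity: 5,000 cells/well / Measured by: luminescence from GalScreen with 0.05% NP40, read after 60 min / Medium: DMEM plus 2% FBS / Measure: parasite load inhibition, % / Reagent: Tulahuen C4 trypomastigotes, 5000/well / Schedule: co-culture of at least 90 h after 3 h attachment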
# Beta apoptosis: blocks beta cell apoptosis; protection from apoptosis, % (concentration not given with the values); actives 0.8% (n = 300,000); INS-1E cytokine-induced death, ATP luminescence, 48 h; percent of positive-control rescue, neutral wells zero;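 active = Every replicate reaches about 75%, or at least half do and their mean reaches it too, limit read from the data; inconclusive = At least half of replicates reach the limit but their mean does not; inactive = Under half of replicates reach the limit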;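 also: 0% = cytokine-treated negative control wells and 100% = positive control rescue; higher means more ATP so stronger rescue from cytokine killing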
# SKKanGAS inh: inhibitors of SKKanGAS S. pyogenes growth in kanamycin (SK-promoter or general growth effect) | BacTiter-Glo, 6 h | actives 1.3% (n = 300,000) | AID 1662 | inhibition, % at 7.5 µM;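 active = mean replicate score, as percent of positive control median, at least 50; inconclusive = mean below 50 but one replicate at or above 50; inactive = mean and every replicate below 50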;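 also: strain carries kanamycin resistance gene driven by streptokinase promoter and grows in 40 µg/ml kanamycin; loss of luminescence reflects streptokinase promoter inhibition or plain growth inhibition; 0% = median of DMSO wells and 100% = positive control at its reference dose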
# Calb FLC: C. albicans growth modulation with fluconazole; C. albicans CaCi-2 (fluconazole-resistant clinical isolate) + fluconazole, Alamar Blue growth, 48 h; actives 0.57% (n = 300,000); growth inhibition, % (no concentration beside the values);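 active = growth inhibition above about 58% in most replicates, limit read from the data, passing the limit was not always enough; inconclusive = exactly half the replicates above a set limit; inactive = most replicates below a set limit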;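 also: all wells also contain fluconazole at 8 µg/ml as a sub-toxic cotreatment; 0% = median of DMSO wells and 100% = median of geldanamycin control wells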
# CSC inhib: cancer stem cell inhibition; AID 2717; cancer stem cell-like cells viability, luminescence; inhibition, % at 7.5 µM; actives 1.1% (n = 300,000); in the data active = inhibition above about 75%; inconclusive = no clear call, values can overlap the other calls; tested in HMLE shEcad cells
# Starred values were filed as active, the others as inactive; ? = inconclusive; / = not tested or not shown. Most compounds without a hit are left out; they make up all but 5.7% or so of the library.
SMILES,Mdm2 MdmX PPI,T cruzi inh,Beta apoptosis,SKKanGAS inh,Calb FLC,CSC inhib
CC(=O)Nc1ccc(SC[C@H](C)CN2CC[C@H](C(C)(C)C)CCC2=O)cc1,5,/,6,/,/,102*
O=c1[nH]c(=O)n([C@H]2C[C@H](O)[C@@H](CO)O2)cc1F,/,35,40,92*,/,71
O=[N+]([O-])c1ccc(Nc2ccccc2)c2nonc12,0,6,14,4,89*,-4
O=S1(=O)N=C(Nc2ccc(N3CCOCC3)c(Cl)c2)c2ccccc21,-34,-6,1,50*,-3,-7
O=C(NCc1ccc2c(c1)OCO2)c1cc2n(n1)C(C(F)(F)F)CC(c1ccc3c(c1)OCO3)N2 (stereo unspecified),28,17,-3,4,-6,-2
COc1cccc(N2CCN(c3nc(C)c(C)c(=O)[nH]3)CC2)c1,-1,-4,-5,-3,-8,-3
Cc1ccc(-c2cc(-c3cccc(F)c3)n[nH]2)c(O)c1,-179,6,5,52*,1,-2
Cc1nc2ccccc2c2oc(C(=O)Nc3ccc(C(C)C)cc3)cc12,35,?,79*,39,-7,/
COc1cc(/C=C/C(=O)O)ccc1O,10,-3,/,-1,9,3
C[C@@H]1CN(c2c(F)c(F)c3c(=O)c(C(=O)O)cn(C4CC4)c3c2F)C[C@H](C)N1,-30,3,/,65*,-4,/
O=C(c1cccs1)N1N=C(c2ccccc2)CC1c1ccccc1O (stereo unspecified),-2,57*,6,15,31,4
CCN(CC(=O)NCc1ccc(Cl)cc1)C(=O)CCC(=O)c1ccc(F)cc1,-2,-5,0,-1,-3,-11
O=C(Nc1ccncc1)c1ccc(Cl)c(S(=O)(=O)N2CCCC2)c1,3,8,5,4,-3,-11
O=C(Cn1ccc(NC(=O)OCc2ccccc2)nc1=O)NCCN1CCOCC1,15,/,0,/,/,-33
Cc1nn(C)c(Cl)c1CN1CCCC(C(=O)Nc2ccc(-c3cscn3)cc2)C1 (stereo unspecified),11,15,-8,50*,11,-4
O=C1NC(=O)/C(=C/c2ccccc2Oc2ccc(Cl)cc2)S1,9,-3,6,57*,79*,8
CCCc1nc2c(ccc3ccccc32)cc1CC,13,6,1,14,16,3
Cn1c(CCNC(=O)c2ccccc2F)nnc1SCC(=O)Nc1nncs1,10,-1,5,-11,3,-14
O=[N+]([O-])c1cccc(-c2nnc(-c3ccccc3F)o2)c1,-37,-9,-10,4,2,-9
C/C(=N\NC(=S)NC(C)C)c1ccccc1,2,-2,5,12,-9,-5
O=C(CCCCl)NC1=NN(c2ccccc2)C(=O)C1,/,/,0,/,/,8
Cn1nnnc1SCC(=O)Nc1ncc(Cl)cc1Cl,-13,-10,0,23,0,-8
O=C(Nc1ccc(N2CCN(C(=O)c3ccco3)CC2)cc1)c1ccc2c(c1)OCO2,10,-13,1,-9,-27,-9
O=C(CN1CCN(CC(=O)Nc2ccccc2Cl)CC1)NCC1(N2CCOCC2)CCCCC1,11,/,/,/,/,/
CC(NC(=O)c1cccnc1)C(c1cccs1)N1CCOCC1 (stereo unspecified),-4,65*,-5,2,-9,-9
COCCCNC(=O)Cn1nnc(-c2ccc(NC(=O)c3cccnc3)cc2)n1,16,-6,97*,6,4,-11
Cc1cnc(C(=O)OCC(=O)N2C(C)CCCC2C)cn1 (stereo unspecified),-9,/,-3,/,/,2
CCOC(=O)/C(C(N)=NCC(C)C)=C(/O)c1ccccc1,-21,-3,/,2,3,17
O=C(c1cnc(-c2ccccc2)s1)c1ccc(Cl)cc1Cl,20,5,-20,57*,0,3
Cc1cccc(N=Nc2c(C)nn(-c3ccccc3)c2N)c1C,-58,14,-7,57*,3,50
